Experimental data from ChEMBL document CHEMBL4428090, “Modeling, Synthesis, and Biological Evaluation of Potential Retinoid X Receptor (RXR)-Selective Agonists: Analogues of 4-[1-(3,5,5,8,8-Pentamethyl-5,6,7,8-tetrahydro-2-naphthyl)ethynyl]benzoic Acid (Bexarotene) and 6-(Ethyl(5,5,8,8-tetrahydronaphthalen-2-yl)amino)nicotinic Acid (NEt-TMN)” (J Med Chem, 2016).
Active and inactive are the calls of the source. No cut-off for these calls is given here.

target: T1, Retinoid X receptor (Homo sapiens) (UniProt P28702+P48443+P19793); assay: Agonist activity at human RXR binding domain and activation domain expressed in human HCT116 cells assessed as rexinoid activity at 25 nM incubated for 24 hrs by luciferase reporter gene based mammalian two-hybrid assay relative to bexarotene; type: cell-based; conditions: not given
Outline: (§1)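 HCT-116 cells plated overnight (80,000/well, DMEM with 10% FBS), co-transfected for 24 h with human RXR binding-domain (bait) and activation-domain (prey) vectors, pFR-Luc Gal4 reporter and renilla control. Treated 24 h at 25, 100 or 1000 nM final; vehicle ethanol or DMSO 0.1%. Dual-luciferase read-out. Three independent assays in triplicate; bexarotene set to 100%.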

Activity	SMILES
0.6%	Cc1cc2c(cc1C(=O)c1ccc(S(=O)(=O)O)cc1)C(C)(C)CCC2(C)C

test system: HuT78; assay: Inhibition of HDAC1 gene expression in human HUT78 cells at 100 nM incubated for 48 hrs by quantitative real-time PCR method; type: functional; conditions: HuT78, 48 h
Outline: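 Hut78 cells resuspended in RPMI with 1% FBS, plated 750,000/well and dosed at 100 nM for 48 h. Total RNA extracted, 0.5 µg DNase-treated RNA reverse-transcribed, then qPCR for HDAC1. Quantified by ΔΔCt, normalized to GAPDH and relative to vehicle-treated cells (2^-ΔΔCt).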

SMILES	inhibition at 0.1 µM
C=C(c1ccc(C(=O)O)cc1)c1cc2c(cc1C)C(C)(C)CCC2(C)C [BEXAROTENE]	10%

target: T2, Retinoic acid receptor RXR-alpha/oxysterols receptor LXR-alpha (Homo sapiens, UniProt P19793+Q13133); assay: Agonist activity at human RXRalpha/LXRalpha expressed in human HCT116 cells assessed as reduction in SREBP-mediated transcription activity at 100 nM incubated for 24 hrs by luciferase reporter gene assay relative to bexarotene; type: cell-based; conditions: 0.1 µM
T2 sequence (P19793 whole entry): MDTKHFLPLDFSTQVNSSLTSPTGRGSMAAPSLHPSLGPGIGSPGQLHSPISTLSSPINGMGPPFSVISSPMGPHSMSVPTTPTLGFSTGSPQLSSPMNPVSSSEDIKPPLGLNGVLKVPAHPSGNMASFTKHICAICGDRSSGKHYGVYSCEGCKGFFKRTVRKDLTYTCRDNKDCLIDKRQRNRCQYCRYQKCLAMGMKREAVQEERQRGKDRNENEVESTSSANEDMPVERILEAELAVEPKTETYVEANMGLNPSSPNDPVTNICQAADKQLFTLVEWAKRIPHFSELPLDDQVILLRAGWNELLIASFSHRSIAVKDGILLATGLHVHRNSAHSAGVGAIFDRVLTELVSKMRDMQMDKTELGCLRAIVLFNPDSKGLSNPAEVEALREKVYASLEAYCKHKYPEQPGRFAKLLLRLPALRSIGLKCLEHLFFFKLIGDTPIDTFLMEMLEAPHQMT
T2 sequence (Q13133 whole entry): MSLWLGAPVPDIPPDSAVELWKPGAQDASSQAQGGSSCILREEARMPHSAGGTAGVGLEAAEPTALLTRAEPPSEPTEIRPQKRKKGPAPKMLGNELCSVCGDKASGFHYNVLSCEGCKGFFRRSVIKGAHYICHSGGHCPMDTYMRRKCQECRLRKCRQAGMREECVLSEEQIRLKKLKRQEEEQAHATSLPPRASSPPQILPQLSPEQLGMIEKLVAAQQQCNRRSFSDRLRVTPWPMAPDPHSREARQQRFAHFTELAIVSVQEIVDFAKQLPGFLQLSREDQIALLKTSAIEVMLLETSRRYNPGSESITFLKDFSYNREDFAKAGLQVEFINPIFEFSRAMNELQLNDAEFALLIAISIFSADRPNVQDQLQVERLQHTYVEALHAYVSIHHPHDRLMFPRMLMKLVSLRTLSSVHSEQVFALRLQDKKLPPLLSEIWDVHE
Outline: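 HCT116 cells co-transfected for 24 h with 100 ng pBP1c(6500)-Luc (about 6500 bp murine SREBP-1c promoter), 10 ng human LXRα and 20 ng renilla. Treated 24 h with compound at 100 nM, alone or with 100 nM TO901317. Luciferase output. Three independent assays in triplicate; bexarotene = 100%.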

Activity	SMILES
Not Active	Cc1cc2c(cc1C(=O)c1ccc(S(=O)(=O)O)cc1)C(C)(C)CCC2(C)C

target: T1, Retinoid X receptor (Homo sapiens); assay: Agonist activity at human RXR binding domain and activation domain expressed in human HCT116 cells assessed as rexinoid activity at 1000 nM incubated for 24 hrs by luciferase reporter gene based mammalian two-hybrid assay relative to bexarotene; type: cell-based; conditions: not given; outline: as §1

Activity	SMILES
inactive	Cc1cc2c(cc1C(=O)c1ccc(S(=O)(=O)O)cc1)C(C)(C)CCC2(C)C

target: T1, Retinoid X receptor (Homo sapiens); assay: Agonist activity at human RXR binding domain and activation domain expressed in human HCT116 cells assessed as rexinoid activity at 100 nM incubated for 24 hrs by luciferase reporter gene based mammalian two-hybrid assay relative to bexarotene; type: cell-based; conditions: not given; outline: as §1

Activity	SMILES
inactive	Cc1cc2c(cc1C(=O)c1ccc(S(=O)(=O)O)cc1)C(C)(C)CCC2(C)C

target: T3, Retinoic acid receptor RXR-alpha (Homo sapiens) (UniProt P19793); assay: Agonist activity at human RXRalpha expressed in human HCT116 cells assessed as increase in RXRE-mediated transcription incubated for 24 hrs by RXRE luciferase reporter gene assay; type: cell-based; conditions: not given
T3 sequence (whole entry): T2 sequence (P19793 whole entry)

Activity	SMILES
inactive	Cc1cc2c(cc1C(=O)c1ccc(S(=O)(=O)O)cc1)C(C)(C)CCC2(C)C

target: T4, Retinoid X receptor (Homo sapiens, UniProt P28702+P48443+P19793); assay: Agonist activity at human RXR binding domain and activation domain expressed in human HCT116 cells assessed as rexinoid activity incubated for 24 hrs by luciferase reporter gene based mammalian two-hybrid assay; type: cell-based; conditions: not given
T4 sequence (P28702 whole entry): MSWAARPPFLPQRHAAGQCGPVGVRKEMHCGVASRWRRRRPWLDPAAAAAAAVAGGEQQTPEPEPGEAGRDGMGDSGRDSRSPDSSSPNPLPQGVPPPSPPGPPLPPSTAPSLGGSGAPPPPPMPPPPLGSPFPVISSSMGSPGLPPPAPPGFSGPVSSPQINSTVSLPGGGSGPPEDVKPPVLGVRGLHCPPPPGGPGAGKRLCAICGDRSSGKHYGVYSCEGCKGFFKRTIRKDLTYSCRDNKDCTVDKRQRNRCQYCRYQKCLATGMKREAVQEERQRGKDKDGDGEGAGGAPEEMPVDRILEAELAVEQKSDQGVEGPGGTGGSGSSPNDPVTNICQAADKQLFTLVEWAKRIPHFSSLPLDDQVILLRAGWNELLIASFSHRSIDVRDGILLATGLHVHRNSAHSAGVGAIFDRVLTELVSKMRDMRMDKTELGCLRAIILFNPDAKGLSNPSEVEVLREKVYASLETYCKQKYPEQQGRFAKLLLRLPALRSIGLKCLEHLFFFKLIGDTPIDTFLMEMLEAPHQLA
T4 sequence (P48443 whole entry): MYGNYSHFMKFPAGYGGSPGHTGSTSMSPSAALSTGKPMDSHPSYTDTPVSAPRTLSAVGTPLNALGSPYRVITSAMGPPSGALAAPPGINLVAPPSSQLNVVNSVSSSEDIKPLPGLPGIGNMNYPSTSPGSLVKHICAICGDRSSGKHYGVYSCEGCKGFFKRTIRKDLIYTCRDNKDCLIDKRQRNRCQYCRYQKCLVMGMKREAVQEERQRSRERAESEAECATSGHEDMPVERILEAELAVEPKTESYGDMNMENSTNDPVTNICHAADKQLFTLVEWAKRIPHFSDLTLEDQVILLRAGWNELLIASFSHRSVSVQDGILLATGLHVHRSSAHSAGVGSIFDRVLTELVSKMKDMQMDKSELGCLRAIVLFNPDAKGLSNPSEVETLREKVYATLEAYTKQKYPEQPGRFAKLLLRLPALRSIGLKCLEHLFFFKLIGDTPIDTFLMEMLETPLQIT
T4 sequence (P19793 whole entry): T2 sequence (P19793 whole entry)

EC50	SMILES
> 80 µM	Cc1cc2c(cc1C(=O)c1ccc(S(=O)(=O)O)cc1)C(C)(C)CCC2(C)C

test system: not listed separately; assay: Mutagenicity in Saccharomyces cerevisiae D7 assessed as induction of mutagenesis by measuring forward and reverse mutations up to 0.1 mg/mL; type: toxicity; conditions: not given

SMILES	Activity
C=C(c1ccc(C(=O)O)cc1)c1cc2c(cc1C)C(C)(C)CCC2(C)C [BEXAROTENE]	Non-Toxic
Cc1cc2c(cc1C(=O)c1ccc(S(=O)(=O)O)cc1)C(C)(C)CCC2(C)C	Non-Toxic

target: T1, Retinoid X receptor (Homo sapiens); assay: Antagonist activity against human RXR binding domain and activation domain expressed in human HCT116 cells assessed as reduction in bexarotene-induced rexinoid activity incubated for 24 hrs by luciferase reporter gene based mammalian two-hybrid assay; type: cell-based; conditions: not given

Activity	SMILES
Dose-dependent effect	Cc1cc2c(cc1C(=O)c1ccc(S(=O)(=O)O)cc1)C(C)(C)CCC2(C)C
